Our source for the Ki values is BindingDB's records for doi:10.1021/jm990004i (Imperial College, 1999).

The structures appear in SMILES notation.

The target in this assay is T1, Carboxypeptidase G2 (Pseudomonas aeruginosa (strain ATCC 15692 / DSM 22644 / CIP 104116 / JCM 14847 / LMG 12228 / 1C / PRS 101 / PAO1), UniProt Q9I056).
T1 sequence (Q9I056 whole entry): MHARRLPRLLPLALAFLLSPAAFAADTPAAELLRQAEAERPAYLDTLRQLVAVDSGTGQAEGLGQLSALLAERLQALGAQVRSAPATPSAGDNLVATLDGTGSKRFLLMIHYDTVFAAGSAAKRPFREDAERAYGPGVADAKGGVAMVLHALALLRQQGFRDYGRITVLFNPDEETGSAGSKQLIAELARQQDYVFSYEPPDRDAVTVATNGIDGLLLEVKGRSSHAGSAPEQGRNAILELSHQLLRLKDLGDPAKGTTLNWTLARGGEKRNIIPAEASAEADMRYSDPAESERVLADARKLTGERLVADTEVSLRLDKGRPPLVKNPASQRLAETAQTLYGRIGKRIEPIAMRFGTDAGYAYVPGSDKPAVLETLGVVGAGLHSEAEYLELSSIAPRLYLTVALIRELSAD
The experiment in a line: Inhibitory activity against bacterial carboxypeptidase G2 by Dixon plot assay. In outline:
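Bacterial CPG2 (10 μL stock, 0.1 U) started with 990 μL methotrexate solutions at several concentrations plus inhibitor 0–3.0 μM, in 0.1 M Tris-HCl pH 7.3 with 0.1 mM ZnCl2, 37 °C. Initial rate of absorbance decrease at 320 nm (methotrexate ε 8300). Apparent Ki read from Dixon plot of 1/V against inhibitor concentration.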
`O=C(O)CCC(NC(=O)Sc1cc[n+]([O-])cc1)C(=O)O` (stereo unspecified) [2-(1-Oxy-pyridin-4-ylsulfanylcarbonylamino)-pentanedioic acid] came in with a Ki of 165 µM.

Molecule `Nc1cccc(SC(=O)NC(CCC(=O)O)C(=O)O)c1` (stereo unspecified) [2-(3-Amino-phenylsulfanylcarbonylamino)-pentanedioic acid] had a Ki of 2.5 µM.

The molecule `COc1cccc(SC(=O)NC(CCC(=O)O)C(=O)O)c1` (stereo unspecified) [2-(3-Methoxy-phenylsulfanylcarbonylamino)-pentanedioic acid] yielded a Ki of 1.07 µM. In turn, `Nc1ccc(SC(=O)NC(CCC(=O)O)C(=O)O)cc1` (stereo unspecified) [2-(4-Amino-phenylsulfanylcarbonylamino)-pentanedioic acid] yielded a Ki of 5.8 µM. This Ki lies about 5.4-fold higher than the previous one. The molecule `Cc1ccc(SC(=O)NC(CCC(=O)O)C(=O)O)cc1` (stereo unspecified) [2-p-Tolylsulfanylcarbonylamino-pentanedioic acid] displayed a Ki of 1.05 µM. As to `COc1ccc(SC(=O)N[C@H](CCC(=O)O)C(=O)O)cc1` [(R)-2-(4-Methoxy-phenylsulfanylcarbonylamino)-pentanedioic acid], the affinity corresponds to a Ki of 0.3 µM. This Ki lies about 3.5-fold lower than the previous one.

The term Ki denotes a dissociation constant, usually derived from enzyme kinetics or from competition with a known ligand. Low values mean higher affinity, high ones lower affinity.
